The record followed here is ChEMBL document CHEMBL1795218, “Selective bone targeting 5-fluorouracil prodrugs: synthesis and preliminary biological evaluation” (Bioorg Med Chem, 2011).

Data set [1] relates to Hydroxyapatite. The data set can be described thus: Binding affinity to bone mineral hydroxyapatite assessed as binding index after 0.5 hrs by UV-spectrophotometer analysis relative to 5-fluorouracil. The arrangement: concentration or dose not given beside the values.
Data set [2] has as its system Hydroxyapatite. The data set can be described thus: Binding affinity to bone mineral hydroxyapatite assessed as binding index after 24 hrs by UV-spectrophotometer analysis relative to 5-fluorouracil. Also noted: concentration or dose not given beside the values. The essentials:
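Hydroxyapatite (25 mg/ml) added to 5 ml conjugate solutions at 500 µg/ml (C0). Sonicated 5 min, then held in a 37 °C water bath for […] or over 24 h. Unbound conjugate read by UV at 254 nm against an absorbance–concentration calibration line. Tetracycline as positive control. Binding index given as mean ± SD, n = 3.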

The nature of data set [3]: Half life in mouse. It is filed as ADME, organism-based. The note with it: in vivo.
A short description of data set [4]: Apparent volume of distribution in mouse. The data set is classed as ADME, organism-based. To be noted: in vivo, read-out: Vz.
The test system of data set [5] is MG-63. The data set can be described thus: Cytotoxicity against human MG63 cells after 3 days by MTT assay. The note with it: MG-63, 72 h. The data set is classed as functional, cell-based. The essentials:
(§1)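 MG-63 or HeLa cells plated at 5×10³ cells/well. Exposed to conjugates at 1–64 µM (5-FU-equivalent), with or without human plasma, for 72 h under 5% CO₂. MTT then added for 2 h and absorbance read at 490 nm. Mean and SD of three independent experiments.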
(In general: Tetrazolium assays rely on reduction of a dye to a coloured formazan, in cell work by metabolically active cells.)

The test system of data set [6] is MG-63. The data set can be described thus: Cytotoxicity against human MG63 cells after 3 days by MTT assay in presence of 50% human plasma. The data set is classed as functional, cell-based. In outline:
as §1

The test system of data set [7] is HeLa. The data set can be described thus: Cytotoxicity against human HeLa cells after 3 days by MTT assay in presence of 50% human plasma. The data set is classed as functional, cell-based. The essentials:
as §1

In data set [8] the test system is Femur. The data set can be described thus: Biodistribution in po dosed mouse femur after 12 hrs. The data set is classed as ADME, organism-based. To be noted: in vivo. In outline: (§2)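 Mice dosed orally. At 1 h or 12 h, kidney, liver, femur and blood collected. Organs rinsed in cold saline, blotted, extracted with methanol, diluted and centrifuged before analysis. Mean and SD of three independent experiments.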

The nature of data set [9]: AUC in mouse. The data set is classed as ADME, organism-based. The note with it: plasma.
A further data set is filed under the species Mus musculus. The data set can be described thus: Cmax in mouse. The data set is classed as ADME, organism-based. The note with it: in vivo.
The test system of data set [10] is HeLa. The data set can be described thus: Cytotoxicity against human HeLa cells after 3 days by MTT assay. The data set is classed as functional, cell-based. The note with it: 72 h. In outline: as §1
Data set [11] concerns Plasma. The data set can be described thus: Prodrug activation in 50% human plasma assessed as 5-fluorouracil release after 60 hrs by RP-HPLC analysis. The data set is classed as cell-free. In outline: (§3)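 Conjugates incubated at 37 °C in PBS pH 7.4 or in 50% (v/v in PBS) human plasma, with a little DMSO added for solubility. Released 5-FU measured by RP-HPLC at 1.0 mL/min, detection at 256 nm, 25 °C.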

The subject of data set [12] is Plasma. The data set can be described thus: Prodrug activation in 50% human plasma assessed as 5-fluorouracil release after 5 days by RP-HPLC analysis. The data set is classed as cell-free. The note with it: 120 h. In outline: as §3
In data set [13] the test system is Femur. The data set can be described thus: Biodistribution in po dosed mouse femur after 1 hr. The data set is classed as ADME, organism-based. To be noted: in vivo. In outline: as §2
A short description of data set [14]: Prodrug activation in phosphate buffered saline at pH 7.4 assessed as 5-fluorouracil release after 5 days by RP-HPLC analysis. To be noted: buffer, pH 7.4, 120 h. The essentials: as §3
Data set [15] in a line: Prodrug activation in phosphate buffered saline at pH 7.4 assessed as 5-fluorouracil release after 60 hrs by RP-HPLC analysis. The note with it: buffer, pH 7.4, 60 h. The essentials: as §3

Active and inactive are the calls of the source. The rule behind the calls is not given here. Residues, ends and D or L forms follow the SMILES beside them. *: point of attachment. Acetyl(5-fluorouracil-1-yl) = O=C(Cn1cc(F)c(=O)[nH]c1=O)*; X1 = O=C(CCC(=O)*)OCn1cc(F)c(=O)[nH]c1=O

The term half-life denotes how long it takes for the measured level to halve. As usually defined, the IC50 is the concentration at which inhibition is half-maximal. A word on the AUC: it is concentration integrated over time. By Cmax is commonly meant the peak of the concentration-time curve.

On to `CN(C)[C@@H]1C(O)=C(C(N)=O)C(=O)[C@@]2(O)C(O)=C3C(=O)c4c(O)cccc4[C@@](C)(O)[C@H]3C[C@@H]12`, for which the results for the Activity in the data set on Hydroxyapatite [1] and in the data set on Hydroxyapatite [2] were 24.1% and 56.2%, respectively.
For `O=C(O)C[C@H](NC(=O)[C@H](CC(=O)O)NC(=O)[C@H](CC(=O)O)NC(=O)[C@H](CC(=O)O)NC(=O)CCC(=O)OCn1cc(F)c(=O)[nH]c1=O)C(=O)O` (X1-DDDD-OH), the Activity in the data set on Hydroxyapatite [1] is 16.6%; in the data set with Hydroxyapatite [2] it was 42.5%.
Take `O=C(O)C[C@H](NC(=O)[C@H](CC(=O)O)NC(=O)[C@H](CC(=O)O)NC(=O)[C@H](CC(=O)O)NC(=O)[C@H](CC(=O)O)NC(=O)CCC(=O)OCn1cc(F)c(=O)[nH]c1=O)C(=O)O` (X1-DDDDD-OH): the values for the Activity in the data set with Hydroxyapatite [1] and in the data set with Hydroxyapatite [2] were 13.4% and 25.5%, respectively.
`O=C(O)C[C@H](NC(=O)[C@H](CC(=O)O)NC(=O)[C@H](CC(=O)O)NC(=O)[C@H](CC(=O)O)NC(=O)[C@H](CC(=O)O)NC(=O)[C@H](CC(=O)O)NC(=O)CCC(=O)OCn1cc(F)c(=O)[nH]c1=O)C(=O)O` (X1-DDDDDD-OH) gave a half-life in data set [3] of 6.75 h. For the same compound, in [4], the Vd was found to be 32.2 L/kg. The IC50 in the data set on MG-63 [5] and with HeLa [10] was more than 64 µM in each case. The outcome in the data set with MG-63 [6] and with HeLa [7] was Active. Besides, the Drug uptake result in the data set with Femur [8] and in the data set with Femur [13] was “Active” in each case. Moreover, the AUC in data set [9] amounted to 90100 ng·h/mL. Further, the Activity in the data set with Hydroxyapatite [1] amounted to 37.8%; with Hydroxyapatite [2], 69.7%; with Plasma [11] it was 60.3%; with Plasma [12], 80%. In the data set filed under Mus musculus, the Cmax worked out at 51100 µg/mL.
As to `O=C(O)C[C@H](NC(=O)[C@H](CC(=O)O)NC(=O)[C@H](CC(=O)O)NC(=O)[C@H](CC(=O)O)NC(=O)Cn1cc(F)c(=O)[nH]c1=O)C(=O)O` ({Acetyl(5-fluorouracil-1-yl)}-DDDD-OH), the Activity with Hydroxyapatite [1] came to 14.3%; in the data set with Hydroxyapatite [2] it was 40.2%.
As for `O=C(O)C[C@H](NC(=O)[C@H](CC(=O)O)NC(=O)[C@H](CC(=O)O)NC(=O)[C@H](CC(=O)O)NC(=O)[C@H](CC(=O)O)NC(=O)Cn1cc(F)c(=O)[nH]c1=O)C(=O)O` ({Acetyl(5-fluorouracil-1-yl)}-DDDDD-OH), the Activity in the data set with Hydroxyapatite [1] stood at 11.6%; in the data set on Hydroxyapatite [2] it was 19.8%.
Compound `O=C(O)C[C@H](NC(=O)[C@H](CC(=O)O)NC(=O)[C@H](CC(=O)O)NC(=O)[C@H](CC(=O)O)NC(=O)[C@H](CC(=O)O)NC(=O)[C@H](CC(=O)O)NC(=O)Cn1cc(F)c(=O)[nH]c1=O)C(=O)O` ({Acetyl(5-fluorouracil-1-yl)}-DDDDDD-OH) yielded a half-life in data set [3] of 4.36 h. Moreover, the Vd in data set [4] amounted to 24.1 L/kg. Besides, the IC50 with MG-63 [5] and in the data set on HeLa [10] was more than 64 µM each time. Moreover, the result with MG-63 [6] and in the data set on HeLa [7] was Active. In addition, the Activity is 5% in [14]; 31.4% in the data set on Hydroxyapatite [1]; 62.7% in the data set with Hydroxyapatite [2]; 47.4% with Plasma [11]; 60% with Plasma [12]; 3.2% in data set [15]. Besides, the Drug uptake result in the data set with Femur [8] and with Femur [13] was “Active” in each case. In addition, in [9], the AUC amounted to 76600 ng·h/mL. The concentration in the data set listed under Mus musculus peaked (Cmax) at 42400 µg/mL.
In data set [3], `O=c1[nH]cc(F)c(=O)[nH]1` [FLUOROURACIL] had a half-life of 4.36 h. Also, the Vd in data set [4] was 24.1 L/kg. The figures for the IC50 in the data set on MG-63 [5] and in the data set on HeLa [10] were 8 µM and 4 µM, respectively. Also, the Drug uptake entry in the data set on Femur [8] and with Femur [13] was “Active” throughout. The exposure (AUC) in data set [9] was 76600 ng·h/mL. Further, the Activity with Hydroxyapatite [1] and in the data set with Hydroxyapatite [2] was 0% each time.
